{"source": "ChEMBL document CHEMBL4706642", "about": "“Discovery of a Potent Dual Inhibitor of Acetylcholinesterase and Butyrylcholinesterase with Antioxidant Activity that Alleviates Alzheimer-like Pathology in Old APP/PS1 Mice” (J Med Chem, 2021)", "key": {"Acetylcholinesterase": {"target": "Acetylcholinesterase (Homo sapiens, UniProt P22303)", "sequence (P22303 whole entry)": "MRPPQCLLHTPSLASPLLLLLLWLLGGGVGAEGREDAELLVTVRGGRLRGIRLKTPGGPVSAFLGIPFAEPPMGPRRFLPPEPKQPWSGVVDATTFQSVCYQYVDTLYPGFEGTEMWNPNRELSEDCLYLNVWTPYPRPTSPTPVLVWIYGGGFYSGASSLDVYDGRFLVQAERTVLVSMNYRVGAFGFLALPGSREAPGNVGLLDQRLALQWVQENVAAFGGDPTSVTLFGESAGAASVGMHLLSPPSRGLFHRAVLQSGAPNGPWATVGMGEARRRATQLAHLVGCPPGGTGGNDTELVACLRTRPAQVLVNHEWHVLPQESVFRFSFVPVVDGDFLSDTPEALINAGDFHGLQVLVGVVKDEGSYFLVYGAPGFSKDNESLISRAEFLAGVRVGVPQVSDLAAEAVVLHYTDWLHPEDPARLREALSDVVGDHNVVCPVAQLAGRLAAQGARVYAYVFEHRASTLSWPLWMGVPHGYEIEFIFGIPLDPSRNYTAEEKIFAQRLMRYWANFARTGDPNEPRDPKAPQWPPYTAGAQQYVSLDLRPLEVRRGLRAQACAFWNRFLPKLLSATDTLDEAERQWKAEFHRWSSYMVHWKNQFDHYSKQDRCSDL", "assay": "Inhibition of recombinant human AChE using acetylthiocholineiodide as substrate preincubated for 20 mins followed by substrate addition by Ellman's method", "outline": "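Enzyme was 0.02 U/mL human recombinant AChE or human serum BChE. Non-enzymatic hydrolysis was corrected. IC50 came from a % inhibition vs log[I] regression. Selectivity = IC50 hBChE/IC50 hAChE. Mean ± SEM of ≥2 experiments, each in duplicate/triplicate.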"}, "[1]": {"assay": "Selectivity index, ratio of IC50 for human serum BChE using butyrylthiocholineiodide as substrate to IC50 for recombinant human AChE using acetylthiocholine iodide as substrate", "outline": "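Ellman spectrophotometric assay in 0.1 M phosphate buffer, pH 8.0, with 340 μM DTNB. Enzyme was 0.02 U/mL human recombinant AChE or human serum BChE. […] Then 550 μM ATCh or BTCh was added, and A412 was followed for 210 s. Non-enzymatic hydrolysis was corrected. IC50 came from a % inhibition vs log[I] regression. Selectivity = IC50 hBChE/IC50 hAChE. Mean ± SEM of ≥2 experiments, each in duplicate/triplicate.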"}, "[2]": {"target": "Beta-secretase 1 (Homo sapiens) (UniProt P56817)", "sequence (P56817 whole entry)": "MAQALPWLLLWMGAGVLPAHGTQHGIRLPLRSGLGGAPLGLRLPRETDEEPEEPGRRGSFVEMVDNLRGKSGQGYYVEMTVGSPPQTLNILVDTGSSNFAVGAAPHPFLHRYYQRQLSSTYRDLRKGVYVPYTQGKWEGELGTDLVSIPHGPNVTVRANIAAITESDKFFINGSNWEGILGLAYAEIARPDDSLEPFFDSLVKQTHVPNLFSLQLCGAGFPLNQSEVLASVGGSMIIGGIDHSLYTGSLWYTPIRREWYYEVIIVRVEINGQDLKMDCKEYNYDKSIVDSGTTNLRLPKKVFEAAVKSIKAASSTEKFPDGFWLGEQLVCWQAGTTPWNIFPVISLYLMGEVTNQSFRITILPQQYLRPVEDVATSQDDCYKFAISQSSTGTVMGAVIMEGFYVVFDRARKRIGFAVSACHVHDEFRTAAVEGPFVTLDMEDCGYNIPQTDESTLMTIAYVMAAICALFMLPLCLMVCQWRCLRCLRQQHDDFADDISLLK", "assay": "Inhibition of recombinant human BACE-1 at 1 uM using methoxycoumarin-Ser-Glu-Val-Asn-Leu-Asp-Ala-Glu-Phe-Lys-dinitrophenyl as substrate preincubated for 1 hr followed by substrate addition and measured after 15 mins by fluorescence based assay relative to control", "conditions": "time 75.0 min"}, "[3]": {"assay": "Antioxidant activity assessed as DPPH radical scavenging activity incubated for 30 mins under dark condition by UV-Vis spectrophotometric analysis", "assay_type": "functional"}, "[4]": {"assay": "Permeability of the compound in PBS/EtOH buffer (70:30) by PAMPA-BBB assay", "assay_type": "ADME", "conditions": "read-out: permeability", "outline": "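PAMPA-BBB permeability, reported as Pe in 10⁻⁶ cm s⁻¹, with CNS+ defined as Pe > 5.1. Mean ± SD of three experiments, each in triplicate.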"}, "[5]": {"assay": "Drug distribution in wild type C57BL6 mouse kidney at 2 mg/kg, ip thrice a week for 2 weeks observed after 4 hrs post last dose by HPLC/MS/MS analysis", "assay_type": "ADME, organism-based", "conditions": "in vivo, 336 h"}, "[6]": {"assay": "Drug concentration in wild type C57BL6 mouse brain at 2 mg/kg, ip thrice a week for 2 weeks observed after 4 hrs post last dose by HPLC/MS/MS analysis", "conditions": "brain"}, "[7]": {"assay": "Drug concentration in wild type C57BL6 mouse plasma at 2 mg/kg, ip thrice a week for 2 weeks observed after 4 hrs post last dose by HPLC/MS/MS analysis", "conditions": "plasma"}, "Mus musculus [8]": {"test_system": "Mus musculus", "assay": "Cognitive enhancing effect in 6 months young APP/PS1 double mutant-transgenic mouse model assessed as increase in preference index for object at 2 mg/kg, ip administered thrice a week for 4 weeks by novel object recognition test", "assay_type": "functional, organism-based", "outline": "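Male APP/PS1 mice received 2 mg/kg i.p. in saline (or vehicle), three times per week for 4 weeks. Preference index = time exploring the relocated or novel object divided by total time exploring both objects. Mean ± SEM, n = 7 per group; one-way ANOVA with Bonferroni post hoc.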"}, "Mus musculus [9]": {"test_system": "Mus musculus", "assay": "Memory enhancement effect in 11 months old APP/PS1 double mutant-transgenic mouse model assessed as number of trials required to reach criterion at 2 mg/kg, ip administered thrice a week for 4 weeks measured after 4 days by memory flexibility text", "assay_type": "functional", "outline": "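Memory flexibility test in male APP/PS1 mice treated i.p. with 2 mg/kg in saline (or vehicle), three times weekly for 4 weeks. The number of trials to reach criterion was counted on each testing day over 4 days. Mean ± SEM, n = 7 per group; one-way ANOVA with Bonferroni post hoc.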"}, "Mus musculus [10]": {"test_system": "Mus musculus", "assay": "Antialzheimer activity in 6 months young APP/PS1 double mutant-transgenic mouse model assessed as amyloid beta40 levels in hippocampus at 2 mg/kg, ip administered thrice a week for 4 weeks by ELISA", "assay_type": "functional, organism-based", "outline": "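Male APP/PS1 mice received 2 mg/kg i.p. in saline (or vehicle), three times weekly for 4 weeks. After the behavioral tests, hippocampus was collected and Aβ40 and Aβ42 were measured with a specific ELISA kit. Mean ± SEM, n = 7 mice per group; one-way ANOVA with Bonferroni post hoc.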"}, "Mus musculus [11]": {"test_system": "Mus musculus", "assay": "(§1) Antialzheimer activity in 6 months young APP/PS1 double mutant-transgenic mouse model assessed as postsynaptic potential in CA3 region of hippocampus at 2 mg/kg, ip administered thrice a week for 4 weeks followed by stimulation with 1 to 10 uA EPSP by fluorescence microscopy based electrophysiology method (reference value: 0.269 +/- 0.072 mV/ms)", "assay_type": "functional", "outline": "(§2)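 Hippocampal slices from male APP/PS1 mice given 2 mg/kg i.p. in saline (or saline alone), three times per week for 4 weeks. Input–output curves were built from evoked fEPSP slopes and fiber volley amplitudes, with values taken at the maximum current intensity. Mean ± SEM of 9 slices from 3 mice per group; two-way ANOVA with Bonferroni post hoc.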"}, "Mus musculus [12]": {"test_system": "Mus musculus", "assay": "Antialzheimer activity in 6 months young APP/PS1 double mutant-transgenic mouse model assessed as theta burst induced-long term potentiation in CA3 region of hippocampus at 2 mg/kg, ip administered thrice a week for 4 weeks by fluorescence microscopy based electrophysiology method (reference value: 134.1 +/- 13.1 %)", "assay_type": "functional"}, "Mus musculus [13]": {"test_system": "Mus musculus", "assay": "as §1, with “fiber volley amplitude” for “postsynaptic potential”, “0.719” for “0.269”, “0.175” for “0.072”", "assay_type": "functional", "outline": "as §2"}, "Mus musculus [14]": {"test_system": "Mus musculus", "assay": "as §1, with “11” for “6”, “old” for “young”, “0.293” for “0.269”, “0.105” for “0.072”", "assay_type": "functional", "outline": "as §2"}, "Mus musculus [15]": {"test_system": "Mus musculus", "assay": "Neuroprotective activity in 11 months old APP/PS1 double mutant-transgenic mouse model assessed as decrease in 4-hydroxy-2-nonenal levels in hippocampus at 2 mg/kg, ip administered thrice a week for 4 weeks by Hoechst staining based immunofluorescence analysis", "assay_type": "functional, organism-based", "outline": "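Hippocampal 4-hydroxy-2-nonenal was assessed by immunofluorescence with Hoechst counterstain in male APP/PS1 mice given 2 mg/kg i.p. in saline (or vehicle), three times weekly for 4 weeks. Mean ± SEM, n = 4 mice per group; one-way ANOVA with Bonferroni post hoc.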"}, "Mus musculus [16]": {"test_system": "Mus musculus", "assay": "Antiinflammatory activity in 6 months young APP/PS1 double mutant-transgenic mouse model assessed as reduction in GFAP level in hippocampus at 2 mg/kg, ip administered thrice a week for 4 weeks by Hoechst staining based immunofluorescence analysis", "assay_type": "functional, organism-based", "outline": "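Hippocampal GFAP immunofluorescence with Hoechst nuclear counterstain in male APP/PS1 mice after 2 mg/kg i.p. in saline (or vehicle), three times per week for 4 weeks. Mean ± SEM, n = 4 mice per group; one-way ANOVA with Bonferroni post hoc.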"}, "Mus musculus [17]": {"test_system": "Mus musculus", "assay": "Cognitive enhancing effect in 11 months old APP/PS1 double mutant-transgenic mouse model assessed as effect on time spent on moving along the field at 2 mg/kg, ip administered thrice a week for 4 weeks by LOF test", "assay_type": "functional, organism-based", "outline": "(§3)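 Open-field locomotor test in male APP/PS1 mice after 2 mg/kg i.p. in saline (or vehicle), three times per week for 4 weeks. Read-outs were time spent moving and number of crossings of the central area of a transparent cage. Mean ± SEM, n = 7 per group; one-way ANOVA with Bonferroni post hoc.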"}, "Mus musculus [18]": {"test_system": "Mus musculus", "assay": "Cognitive enhancing effect in 11 months old APP/PS1 double mutant-transgenic mouse model assessed as effect on number of times animal crossing central area in transparent cage at 2 mg/kg, ip administered thrice a week for 4 weeks by LOF test", "assay_type": "functional, organism-based", "outline": "as §3"}}, "note": "Calls of active or inactive are those of the source.", "data": [{"smiles": "COc1cc(CNC(=O)CCCCCCNc2c3c(nc4cc(Cl)ccc24)CC2C=C(C)CC3C2)ccc1O", "note": "(stereo not drawn)", "values": [{"measurement": "IC50", "setting": "Acetylcholinesterase", "result": 0.00077, "unit": "µM"}, {"measurement": "Ratio IC50", "setting": "[1]", "result": 39.7}, {"measurement": "inhibition", "setting": "[2]", "result": 7.4, "unit": "%"}, {"measurement": "IC50", "setting": "[3]", "result": 55.4, "unit": "µM"}, {"measurement": "Papp", "setting": "[4]", "result": 17.2, "unit": "×10⁻⁶ cm/s"}, {"measurement": "Drug uptake", "setting": "[5]", "result": "Active"}, {"measurement": "concentration at 336 h", "setting": "[6]", "result": 1580, "unit": "ng/g"}, {"measurement": "concentration at 336 h", "setting": "[7]", "result": "< 3000", "unit": "ng/mL"}, {"measurement": "Activity", "setting": "Mus musculus [8]", "result": "inactive"}, {"measurement": "Activity", "setting": "Mus musculus [9]", "result": 13}, {"measurement": "Activity", "setting": "Mus musculus [10]", "result": "inactive"}, {"measurement": "Activity", "setting": "Mus musculus [11]", "result": 0.262, "unit": "mV/ms"}, {"measurement": "Activity", "setting": "Mus musculus [12]", "result": 275.6, "unit": "%"}, {"measurement": "Activity", "setting": "Mus musculus [13]", "result": 0.399, "unit": "mV/ms"}, {"measurement": "Activity", "setting": "Mus musculus [14]", "result": 0.545, "unit": "mV/ms"}, {"measurement": "Activity", "setting": "Mus musculus [15]", "result": "Active"}, {"measurement": "Activity", "setting": "Mus musculus [16]", "result": "Active"}, {"measurement": "Activity", "setting": "Mus musculus [17]", "result": "inactive"}, {"measurement": "Activity", "setting": "Mus musculus [18]", "result": "inactive"}]}, {"smiles": "COc1cc(CNC(=O)Cc2cn(CCCCC3=CC4Cc5nc6cc(Cl)ccc6c(N)c5C(C3)C4)nn2)ccc1O", "note": "(stereo not drawn)", "values": [{"measurement": "IC50", "setting": "Acetylcholinesterase", "result": 0.00106, "unit": "µM"}, {"measurement": "Ratio IC50", "setting": "[1]", "result": 6.9}, {"measurement": "inhibition", "setting": "[2]", "result": "inactive"}, {"measurement": "IC50", "setting": "[3]", "result": 92, "unit": "µM"}, {"measurement": "Papp", "setting": "[4]", "result": 8.8, "unit": "×10⁻⁶ cm/s"}, {"measurement": "Drug uptake", "setting": "[5]", "result": "Active"}, {"measurement": "concentration at 336 h", "setting": "[6]", "result": 18900, "unit": "ng/g"}, {"measurement": "concentration at 336 h", "setting": "[7]", "result": 35600, "unit": "ng/mL"}, {"measurement": "Activity", "setting": "Mus musculus [8]", "result": "inactive"}, {"measurement": "Activity", "setting": "Mus musculus [9]", "result": 7}, {"measurement": "Activity", "setting": "Mus musculus [10]", "result": "inactive"}, {"measurement": "Activity", "setting": "Mus musculus [11]", "result": 0.296, "unit": "mV/ms"}, {"measurement": "Activity", "setting": "Mus musculus [12]", "result": 397.3, "unit": "%"}, {"measurement": "Activity", "setting": "Mus musculus [13]", "result": 0.738, "unit": "mV/ms"}, {"measurement": "Activity", "setting": "Mus musculus [14]", "result": 0.652, "unit": "mV/ms"}, {"measurement": "Activity", "setting": "Mus musculus [15]", "result": "Active"}, {"measurement": "Activity", "setting": "Mus musculus [16]", "result": "inactive"}, {"measurement": "Activity", "setting": "Mus musculus [17]", "result": "inactive"}, {"measurement": "Activity", "setting": "Mus musculus [18]", "result": "inactive"}]}]}
